Hits are enriched below; roughly 1.5% of the tested compounds scored in any of these assays.
APJ antagonist: APJ receptor antagonism; CHO-K1 APJ beta-arrestin complementation, luminescence; AID 2521; actives 0.32% (n = 330,000); inhibition, % at 20 µM; P35414;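 active means inhibition above about 40% at 20 µM, limit read from the data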;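 further: cells challenged with 10 nM apelin-13 agonist together with compound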
EBI2 antag: blocks human EBI2 receptor beta-arrestin signaling; P32249; EBI2 beta-arrestin recruitment, luminescence, 7a,25-OHC stimulated; inhibition, % at 5 µM; actives 0.81% (n = 360,000); in the data active means inhibition above about 38%;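 further: enzyme fragment complementation signal reports receptor beta-arrestin coupling in cells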
Target sequence (P32249 whole entry, looked up, the tested form may be a part): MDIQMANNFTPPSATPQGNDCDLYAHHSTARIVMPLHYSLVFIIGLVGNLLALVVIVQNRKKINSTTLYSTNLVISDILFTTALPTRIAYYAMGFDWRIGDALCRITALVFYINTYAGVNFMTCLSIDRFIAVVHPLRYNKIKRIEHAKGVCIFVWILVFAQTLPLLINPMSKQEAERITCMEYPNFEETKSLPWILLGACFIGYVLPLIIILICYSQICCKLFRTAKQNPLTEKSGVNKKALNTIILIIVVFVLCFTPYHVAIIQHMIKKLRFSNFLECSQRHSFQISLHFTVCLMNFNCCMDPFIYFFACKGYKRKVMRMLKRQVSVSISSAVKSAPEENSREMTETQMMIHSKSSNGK
CXCR6 block: inhibitors of human CXCR6 receptor; inhibition, % at 20 µM; actives 0.36% (n = 360,000); CHO-K1 PathHunter CXCR6 beta-arrestin, luminescence; O00574; in the data active means inhibition above about 34%, passing the limit was not always enough;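 further: antagonist mode with CXCL16 agonist at 10 nM final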
iPSC survival up: hiPSC single-cell survival enhancement; ATPlite luminescence; 100% = ROCK inhibitor wells, 0% = DMSO; survival enhancement, % at 20 µM; actives 0.044% (n = 360,000); AID 602274; in the data active means survival enhancement above about 18%;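 further: cells exposed to compounds for 16 hours before the ATP read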
CCR6 antag: antagonists of human CCR6 receptor. P51684. CHO-K1 CCR6 PathHunter beta-arrestin, luminescence, CCL20-stimulated. inhibition, % at 20 µM. actives 0.49% (n = 340,000). AID 493098;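 active means compounds whose inhibition of the agonist-driven luminescence signal at 20 µM reaches about 50%, limit read from the data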;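 further: cells stimulated with CCL20 at 14 nM final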
APJ ag: activates the human apelin receptor APJ; P35414; CHO-K1 APJ PathHunter beta-arrestin, luminescence; 0% DMSO wells, 100% apelin; activation, % at 20 µM; actives 0.11% (n = 330,000);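 active means activation more than six SD over the plate average, tested at 20 µM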
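Test system: CHO-K1 APJ beta-arrestin complementation cell line | Compound: Single test compound dose, 20 µM final, 1% DMSO | Incubation: Compound 90 min 25 °C, reagent 1 h | Measured by: beta-gal luminescence | Read-out basis: APJ–arrestin association signal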
APJ antag confirm: APJ receptor antagonism confirmation; shares compounds with APJ antagonist; APJ beta-arrestin recruitment, luminescence, antagonist mode; inhibition, % at 20 µM; actives 66% (n = 950); in the data active means inhibition above about 50%
CXCR6 antag conf: confirmation of human CXCR6 receptor antagonists | shares compounds with CXCR6 block | CHO-K1 CXCR6 PathHunter beta-arrestin, luminescence | inhibition, % at 20 µM | actives 65% (n = 700) | AID 602409;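 active means mean inhibition over four retests above 40%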;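 further: receptor stimulated with 10 nM CXCL16 agonist; beta-galactosidase fragment complementation upon beta-arrestin recruitment to receptor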
EBI2 antag conf: confirmation of human EBI2 receptor antagonists | AID 651997 | actives 29% (n = 2,400) | shares compounds with EBI2 antag | EBI2 beta-arrestin luminescence, 7a,25-OHC antagonism | inhibition, % at 5 µM;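 active means inhibition of at least 50%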
EBI2 ag: EBI2 agonism counter-screen; shares compounds with EBI2 antag; EBI2-expressing cells, agonist mode, luminescence, 60 min; 0% vehicle, 100% 7α,25-dihydroxycholesterol control; activation, % at 5 µM; 2,400 tested, under 10 active;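 active means activation of at least 50%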
bGal counter: inhibits E. coli beta-galactosidase, counter-screen for EBI2 antagonists | shares compounds with EBI2 antag | AID 652176 | inhibition, % at 5 µM | purified beta-galactosidase, luminescent Galacton Star, 15 min | actives 1% (n = 2,400);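 active means replicate-average signal at least 3 plate SD below neutral wells, shown as high inhibition, flagging enzyme-inhibiting false positives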;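 further: higher means stronger loss of beta-gal luminescence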
A number is an active result; 0 = inactive; - = no result shown.

SMILES	APJ antagonist	EBI2 antag	CXCR6 block	iPSC survival up	CCR6 antag	APJ ag	APJ antag confirm	CXCR6 antag conf	others
Cc1cccc(NC(=S)NNc2ncc(C(F)(F)F)cc2Cl)c1	54	0	52	0	91	0	89	53
O=C(CN1CCN(C(=O)CCC(=O)N2CCC(c3ccccc3)=N2)CC1)Nc1ccc(F)cc1	0	0	0	0	0	0	-	-
CC(C)[C@H](NC(=O)c1ccccc1)C(=O)OCC(=O)c1ccc(S(=O)(=O)N2CCCCC2)cc1	47	0	44	0	54	0	0	0
Cc1cc(C(=O)NC(C)C2CC2)c(Cl)cc1Cl (stereo not drawn)	0	0	0	0	0	0	-	-
NNc1nc(-c2ccccc2)cc(-c2ccccc2O)n1	57	0	79	0	85	0	143	84
CN(CC(=O)Nc1ccccc1Br)C(=O)c1ccccc1OCc1ccccc1Cl	-	0	0	0	0	-	-	-
Cc1ccc2nc3sc(C(=O)N4CCCc5ccccc54)c(N)c3cc2c1	76	54	0	0	0	0	0	-	EBI2 antag conf=55;EBI2 ag=0;bGal counter=0
COc1ccc(-c2c(C)nc(N)nc2-c2ccc(OCc3ccc(C)cc3)cc2O)cc1OC	0	0	0	0	0	0	-	-
Cn1c(=O)[nH]c(=O)c2c1nc(Sc1nc3ccccc3s1)n2Cc1ccccc1	54	0	52	0	68	0	0	54
CC1(C)CC(=O)C(C=Nc2ccc(C(=O)c3ccccc3)cc2N=CC2=C(O)CC(C)(C)CC2=O)=C(O)C1	120	74	103	0	111	0	156	114	EBI2 antag conf=93;EBI2 ag=0;bGal counter=83
O=C(N1CCOCC1)N1[C@H](COCc2ccccc2)C=CS1(=O)=O	-	0	0	0	-	-	-	-
O=C(NCc1ccccc1)c1ccc(CS(=O)Cc2ccc(Cl)cc2)o1 (stereo not drawn)	0	0	0	0	0	0	-	-
COc1ccc(CC(=O)OCC(=O)c2ccc(S(=O)(=O)N3CCCCC3)cc2)cc1	71	0	48	0	65	0	70	0
O=C(NCC1CCCCC1)C12CN(Cc3ccccc3)CC1C(c1cccc([N+](=O)[O-])c1)=NO2 (stereo not drawn)	0	0	0	0	0	0	-	-
CCS(=O)(=O)c1ncc(Cl)c(C(=O)Nc2ccc(S(=O)(=O)N3CCC(C)CC3)cc2)n1	71	49	83	0	92	0	98	93
O=C(C#Cc1ccccc1)c1ccco1	58	0	69	0	70	0	74	83
CCN(C(=O)COC(=O)CSc1ccc(C(N)=O)cc1[N+](=O)[O-])C1CCCCC1	0	0	0	0	0	0	-	-
Cc1cc(F)ccc1S(=O)(=O)Nc1ccccc1C(=O)NC1CCN(Cc2ccccc2)CC1	0	0	0	0	0	0	-	-
CN1C/C(=C/c2ccccc2[N+](=O)[O-])C(=O)/C(=C\c2ccccc2[N+](=O)[O-])C1	-	0	0	0	0	-	-	-
Cc1cc(O)ccc1NC(=S)NC(=O)c1cncc(Br)c1	43	0	51	0	70	0	82	48
CNC(=O)c1ccc(CN(C)C(=O)c2cccc(S(=O)(=O)N3CCc4ccccc4C3)c2)cc1	-	0	0	0	-	-	-	-
CN(CCc1ccccc1)C(=O)c1ccc(NC(=O)Cc2ccc(NC(=O)C3CCCN(C(=O)C4CC4)C3)cc2)cc1 (stereo not drawn)	-	0	0	0	0	-	-	-
CC(C)c1ccc(O)c(NC(=S)NC(=O)c2cccnc2)c1	59	0	60	0	69	0	84	67
Oc1cccc(/C=N/Nc2cc(N3CCCC3)nc(N3CCCC3)n2)c1	0	0	0	0	0	0	-	-
CN(c1ccccc1)S(=O)(=O)c1ccc(NC(=O)c2nc(S(C)(=O)=O)ncc2Cl)cc1	61	0	94	0	97	0	111	85
SMILES	APJ antagonist	EBI2 antag	CXCR6 block	iPSC survival up	CCR6 antag	APJ ag	APJ antag confirm	CXCR6 antag conf	others
CC(C)CCC(C)NC(=O)CN1C(=O)NC(C)(c2ccc3ccccc3c2)C1=O (stereo not drawn)	0	0	0	0	0	0	-	-
Brc1cccc(-c2nnc3sc(CN4CCCCC4)cn23)c1	0	0	0	0	0	0	-	-
Cc1cc(Br)ccc1OCC(=O)NNC(=O)CCc1ccccc1	0	0	0	0	0	0	-	-
C/C(=N\NC(=O)C(C)Oc1ccc([N+](=O)[O-])cc1)c1ccccn1 (stereo not drawn)	56	0	74	0	77	0	73	90
S=C(N/N=C/c1ccccc1)N1CCOCC1	48	0	41	0	68	0	72	75
CCOC(=O)c1ccccc1NC(=O)Cc1ccc(OC)c(S(=O)(=O)N2CCOCC2)c1	0	0	0	0	0	0	-	-
C[C@H]1CN([C@@H](C)CO)S(=O)(=O)c2ccc(Br)cc2O[C@@H]1CN(C)C(=O)Cc1ccccc1	-	0	0	0	-	-	-	-
CCOc1ccc(-c2csc(/C(C#N)=C\c3ccc(O)c([N+](=O)[O-])c3)n2)cc1	50	0	39	0	55	0	61	0
CCOC(=O)c1c(C)[nH]c(C(=O)CN(C)CC(=O)Nc2ccccc2C(F)(F)F)c1C	0	0	0	0	0	0	-	-
COc1ccc(NC(=O)/C(Cl)=C(/Cl)S(=O)Cc2ccccc2)cn1 (stereo not drawn)	86	79	81	0	90	0	100	88
O=C(O)c1cccc(NC(=S)NC(=O)c2cncc(Br)c2)c1	43	0	58	0	0	0	81	0
CC(=O)Nc1cccc(C(=O)OCC(=O)c2ccc(S(=O)(=O)N3CCCCC3)cc2)c1	49	0	42	0	54	0	71	0
CCOC(=O)C1CCCN(c2c(C(=O)c3ccccc3)cnc3ccc(OC)cc23)C1 (stereo not drawn)	58	0	70	0	83	0	96	69
O=C(Cn1cc(F)c(=O)[nH]c1=O)c1ccco1	-	0	0	0	-	-	-	-

Assay outcomes: PubChem BioAssay, Sanford-Burnham Center for Chemical Genomics
